In ChEMBL document CHEMBL4613327, “Sulfonamide Inhibitors of Human Carbonic Anhydrases Designed through a Three-Tails Approach: Improving Ligand/Isoform Matching and Selectivity of Action” (J Med Chem, 2020):

What was measured:
[1] = system: Oryctolagus cuniculus; experiment: (§1) Suppression of hypertonic saline solution-induced increase in intraocular pressure in New Zealand rabbit model of glaucoma assessed as reduction in intraocular pressure dosed as 1% eye drops formulation via direct instillation into eye conjunctive pocket measured after 30 mins post dose relative to untreated control; assay type: functional
[2] = system: Oryctolagus cuniculus; experiment: as §1, with “60” for “30”; assay type: functional
[3] = system: Oryctolagus cuniculus; experiment: as §1, with “120” for “30”; assay type: functional
[4] = system: Oryctolagus cuniculus; experiment: as §1, with “240” for “30”; assay type: functional
[5] = biological target: Carbonic anhydrase 1 (Homo sapiens, UniProt P00915); experiment: Inhibition of human CA1 preincubated for 15 mins by stopped-flow CO2 hydration kinetic assay based Cheng-Prusoff equation analysis
Carbonic anhydrase 1, sequence (P00915 whole entry): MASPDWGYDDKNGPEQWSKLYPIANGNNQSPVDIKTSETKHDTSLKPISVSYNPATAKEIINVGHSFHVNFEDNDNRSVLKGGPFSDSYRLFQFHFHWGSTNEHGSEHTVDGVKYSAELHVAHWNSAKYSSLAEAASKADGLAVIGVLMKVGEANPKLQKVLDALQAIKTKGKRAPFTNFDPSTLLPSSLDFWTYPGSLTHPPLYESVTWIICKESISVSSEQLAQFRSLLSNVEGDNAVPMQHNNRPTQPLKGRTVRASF

[6] = biological target: Carbonic anhydrase 2 (Homo sapiens, UniProt P00918); experiment: Inhibition of human CA2 preincubated for 15 mins by stopped-flow CO2 hydration kinetic assay based Cheng-Prusoff equation analysis
[7] = biological target: Carbonic anhydrase 4 (Homo sapiens, UniProt P22748); experiment: Inhibition of human CA4 preincubated for 15 mins by stopped-flow CO2 hydration kinetic assay based Cheng-Prusoff equation analysis
Carbonic anhydrase 4, sequence (P22748 whole entry): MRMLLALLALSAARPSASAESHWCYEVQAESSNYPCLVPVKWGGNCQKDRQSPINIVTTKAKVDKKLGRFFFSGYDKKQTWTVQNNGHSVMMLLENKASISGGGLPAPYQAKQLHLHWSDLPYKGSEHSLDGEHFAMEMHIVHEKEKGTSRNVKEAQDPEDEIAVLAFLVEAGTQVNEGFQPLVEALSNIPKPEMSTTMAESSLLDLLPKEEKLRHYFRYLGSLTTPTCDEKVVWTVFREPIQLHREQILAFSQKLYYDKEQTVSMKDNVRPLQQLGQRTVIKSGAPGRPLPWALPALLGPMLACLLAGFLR

[8] = biological target: Carbonic anhydrase 12 (Homo sapiens, UniProt O43570); experiment: Inhibition of human CA12 preincubated for 15 mins by stopped-flow CO2 hydration kinetic assay based Cheng-Prusoff equation analysis
Carbonic anhydrase 12, sequence (O43570 whole entry): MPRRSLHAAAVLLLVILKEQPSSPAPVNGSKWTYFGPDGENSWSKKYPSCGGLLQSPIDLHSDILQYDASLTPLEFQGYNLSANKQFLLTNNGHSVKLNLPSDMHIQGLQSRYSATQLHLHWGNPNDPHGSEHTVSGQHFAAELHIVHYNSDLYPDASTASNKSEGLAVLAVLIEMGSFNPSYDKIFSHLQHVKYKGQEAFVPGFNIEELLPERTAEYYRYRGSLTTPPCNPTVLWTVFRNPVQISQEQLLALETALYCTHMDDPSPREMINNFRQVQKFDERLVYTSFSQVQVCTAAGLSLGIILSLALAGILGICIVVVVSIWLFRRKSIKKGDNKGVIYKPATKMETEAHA

[9] = organism: Homo sapiens; experiment: Selectivity index, ratio of Ki for inhibition of human CA1 to Ki for inhibition of human CA2
How it was run: (§2)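 Ratio of Ki values. Each Ki came from stopped-flow CA-catalysed CO2 hydration with recombinant in-house hCA isoforms, phenol red 0.2 mM read at 557 nm, 20 mM Hepes pH 7.5, 20 mM Na2SO4, and CO2 1.7–17 mM. Inhibitor and enzyme were preincubated 15 min at room temperature. Initial rates, less the uncatalysed rate, were fit by nonlinear least squares with Cheng–Prusoff. Mean of ≥3 determinations.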

[10] = organism: Homo sapiens; experiment: Selectivity index, ratio of Ki for inhibition of human CA1 to Ki for inhibition of human CA4; how it was run: as §2
[11] = organism: Homo sapiens; experiment: Selectivity index, ratio of Ki for inhibition of human CA2 to Ki for inhibition of human CA4; how it was run: as §2
[12] = organism: Homo sapiens; experiment: Selectivity index, ratio of Ki for inhibition of human CA1 to Ki for inhibition of human CA12; how it was run: as §2
[13] = organism: Homo sapiens; experiment: Selectivity index, ratio of Ki for inhibition of human CA2 to Ki for inhibition of human CA12; how it was run: as §2
[14] = organism: Homo sapiens; experiment: Selectivity index, ratio of Ki for inhibition of human CA4 to Ki for inhibition of human CA12; how it was run: as §2

SMILES	Activity [1] [mmHg]	Activity [2] [mmHg]	Activity [3] [mmHg]	Activity [4] [mmHg]	Ki [5] [nM]	Ki [6] [nM]	Ki [7] [nM]	Ki [8] [nM]	Ratio Ki [9]	Ratio Ki [10]	Ratio Ki [11]	Ratio Ki [12]	Ratio Ki [13]	Ratio Ki [14]
CCN[C@H]1C[C@H](C)S(=O)(=O)c2sc(S(N)(=O)=O)cc21.Cl [DORZOLAMIDE HYDROCHLORIDE]	1	5.4	2.8	3										
NS(=O)(=O)c1ccc(CCN(Cc2ccco2)C(=O)CN(CCC(=O)O)CCc2ccccc2)cc1		3.3	1	1.2	79.5	2.4	335	7.1	33.1	0.2	0.007	11.2	0.3	47.3
NS(=O)(=O)c1ccc(CCN(Cc2ccc(F)cc2)C(=O)CN(CCC(=O)O)CCc2ccccc2)cc1	1.3	4.8	3.2	2.4	95.8	23.5	419	8.8	4.1	0.2	0.06	10.9	2.7	47.6
